Experimental data from ChEMBL document CHEMBL4152263, “Novel anticancer hybrids from diazen-1-ium-1,2-diolate nitric oxide donor and ROS inducer plumbagin: Design, synthesis and biological evaluations” (Eur J Med Chem, 2018).
The source made the active and inactive calls. No cut-off for these calls is given here.

Columns and labels:
A549 [1] = assay: Cytotoxicity against human A549 cells assessed as growth inhibition at 10 uM after 48 hrs by MTT assay relative to control; type: functional; conditions: A549, 48 h, read-out: GI
Summary of the method: (§1)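 Single-concentration MTT screen. Cells were seeded, allowed to adhere for 24 h, and exposed to compound for 48 h. MTT (5 mg/mL) was added for the last 4 h, then DMSO, with absorbance read at 570 nm. Result is inhibition rate (%) at the stated concentration; mean of three independent experiments.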

HepG2 [2] = assay: Cytotoxicity against human HepG2 cells assessed as growth inhibition at 10 uM after 48 hrs by MTT assay relative to control; type: functional; conditions: HepG2, 48 h, read-out: GI; summary of the method: as §1
MDA-MB-231 [3] = assay: Cytotoxicity against human MDA-MB-231 cells assessed as growth inhibition at 10 uM after 48 hrs by MTT assay relative to control; type: functional; conditions: MDA-MB-231, 48 h, read-out: GI; summary of the method: as §1
HK-2 = assay: Cytotoxicity against human HK2 cells assessed as growth inhibition after 48 hrs by MTT assay; type: cell-based; conditions: HK-2, 48 h
Summary of the method: (§2)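 Cells seeded at 5.0 × 10^4/ml and left 24 h to adhere, then exposed to a range of test-compound concentrations for 44 h. MTT (5 mg/mL) was added for a further 4 h at 37 °C. Supernatant was removed, DMSO added, and OD read at 570 nm. IC50 after 48 h total exposure; mean ± SD, n = 3.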

MDA-MB-231 [4] = assay: Cytotoxicity against human MDA-MB-231 cells assessed as growth inhibition after 48 hrs by MTT assay; type: functional, cell-based; conditions: MDA-MB-231, 48 h; summary of the method: as §2
WRL68 = assay: Cytotoxicity against human WRL68 cells assessed as growth inhibition after 48 hrs by MTT assay; type: cell-based; conditions: WRL68, 48 h; summary of the method: as §2
A549 [5] = assay: Induction of reactive oxygen species formation in human A549 cells at 5 uM after 24 hrs by DCFH-DA probe-based flow cytometric analysis relative to control; type: functional
A549 [6] = assay: Cytotoxicity against human A549 cells assessed as growth inhibition after 48 hrs by MTT assay; type: functional, cell-based; conditions: A549, 48 h; summary of the method: as §2
HCT-116 = assay: Cytotoxicity against human HCT116 cells assessed as growth inhibition after 48 hrs by MTT assay; type: functional, cell-based; conditions: HCT-116, 48 h; summary of the method: as §2
HepG2 [7] = assay: Cytotoxicity against human HepG2 cells assessed as growth inhibition after 48 hrs by MTT assay; type: functional, cell-based; conditions: HepG2, 48 h; summary of the method: as §2
HepG2 [8] = assay: Cytotoxicity against human HepG2 cells assessed as growth inhibition at 40 uM after 48 hrs by MTT assay relative to control; type: functional; conditions: HepG2, 48 h, read-out: GI; summary of the method: as §1
MDA-MB-231 [9] = assay: Cytotoxicity against human MDA-MB-231 cells assessed as growth inhibition at 40 uM after 48 hrs by MTT assay relative to control; type: functional; conditions: MDA-MB-231, 48 h, read-out: GI; summary of the method: as §1
A549 [10] = assay: Cytotoxicity against human A549 cells assessed as growth inhibition at 40 uM after 48 hrs by MTT assay relative to control; type: functional; conditions: A549, 48 h, read-out: GI; summary of the method: as §1
A549 [11] = assay: Induction of apoptosis in human A549 cells assessed as late apoptotic cells at 1 uM after 24 hrs by FITC-annexin V/propidium iodide staining-based flow cytometric analysis (reference value: 0.36%); type: functional
A549 [12] = assay: Induction of apoptosis in human A549 cells assessed as viable cells at 4 uM after 24 hrs by FITC-annexin V/propidium iodide staining-based flow cytometric analysis (reference value: 97.7%); type: functional; conditions: A549, 24 h, read-out: Activity
A549 [13] = assay: Induction of apoptosis in human A549 cells assessed as necrotic cells at 1 uM after 24 hrs by FITC-annexin V/propidium iodide staining-based flow cytometric analysis (reference value: 0.055%); type: functional
A549 [14] = assay: Induction of apoptosis in human A549 cells assessed as late apoptotic cells at 4 uM after 24 hrs by FITC-annexin V/propidium iodide staining-based flow cytometric analysis (reference value: 0.36%); type: functional
[15] = Drug metabolism in human A549 cells assessed as nitric oxide production at 5 uM after 24 hrs by Griess assay; type: ADME, cell-based; conditions: a549, 24 h
Summary of the method: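 A549 cells were plated at 5.0 × 10^4/ml and treated in triplicate with compound at 5 μM for varying times up to 24 h. NO release was quantified as nitrite plus nitrate by Griess assay (commercial kit); mean ± SD, n = 3.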

A549 [16] = assay: Induction of apoptosis in human A549 cells assessed as early apoptotic cells at 2 uM after 24 hrs by FITC-annexin V/propidium iodide staining-based flow cytometric analysis (reference value: 1.87%); type: functional
A549 [17] = assay: Induction of apoptosis in human A549 cells assessed as viable cells at 1 uM after 24 hrs by FITC-annexin V/propidium iodide staining-based flow cytometric analysis (reference value: 97.7%); type: functional; conditions: A549, 24 h, read-out: Activity
A549 [18] = assay: Induction of apoptosis in human A549 cells assessed as viable cells at 2 uM after 24 hrs by FITC-annexin V/propidium iodide staining-based flow cytometric analysis (reference value: 97.7%); type: functional; conditions: A549, 24 h, read-out: Activity
A549 [19] = assay: Induction of apoptosis in human A549 cells assessed as late apoptotic cells at 2 uM after 24 hrs by FITC-annexin V/propidium iodide staining-based flow cytometric analysis (reference value: 0.36%); type: functional
A549 [20] = assay: Induction of apoptosis in human A549 cells assessed as necrotic cells at 4 uM after 24 hrs by FITC-annexin V/propidium iodide staining-based flow cytometric analysis (reference value: 0.055%); type: functional
A549 [21] = assay: Induction of apoptosis in human A549 cells assessed as early apoptotic cells at 1 uM after 24 hrs by FITC-annexin V/propidium iodide staining-based flow cytometric analysis (reference value: 1.87%); type: functional
A549 [22] = assay: Induction of apoptosis in human A549 cells assessed as early apoptotic cells at 4 uM after 24 hrs by FITC-annexin V/propidium iodide staining-based flow cytometric analysis (reference value: 1.87%); type: functional
A549 [23] = assay: Induction of apoptosis in human A549 cells assessed as necrotic cells at 2 uM after 24 hrs by FITC-annexin V/propidium iodide staining-based flow cytometric analysis (reference value: 0.055%); type: functional
A549 [24] = assay: Cytotoxicity against human A549 cells assessed as growth inhibition at 5 uM after 24 hrs in presence of nitric oxide scavenger carboxy-PTIO by MTT assay
A549 [25] = assay: Induction of apoptosis in human A549 cells assessed as increase in late apoptotic cells after 24 hrs by FITC-annexin V/propidium iodide staining-based flow cytometric analysis; type: functional, cell-based
[26] = Drug metabolism in human A549 cells assessed as nitric oxide production at 5 uM after 24 hrs in presence of nitric oxide scavenger carboxy-PTIO by Griess assay; type: ADME, cell-based; conditions: a549, 24 h
Summary of the method: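 A549 cells were pre-incubated with the NO scavenger carboxy-PTIO (50 μM) for 1 h, then treated with compound (5 μM) for 24 h. Proliferation was read by MTT and NO by Griess assay (nitrite/nitrate); mean ± SD of three independent experiments.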

A549 [27] = assay: Cytotoxicity against human A549 cells assessed as growth inhibition at 20 uM after 48 hrs by MTT assay relative to control; type: functional; conditions: A549, 48 h, read-out: GI; summary of the method: as §1
HepG2 [28] = assay: Cytotoxicity against human HepG2 cells assessed as growth inhibition at 20 uM after 48 hrs by MTT assay relative to control; type: functional; conditions: HepG2, 48 h, read-out: GI; summary of the method: as §1
MDA-MB-231 [29] = assay: Cytotoxicity against human MDA-MB-231 cells assessed as growth inhibition at 20 uM after 48 hrs by MTT assay relative to control; type: functional; conditions: MDA-MB-231, 48 h, read-out: GI; summary of the method: as §1

Structure (SMILES)	inhibition of growth at 10 µM (A549 [1])	inhibition of growth at 10 µM (HepG2 [2])	inhibition of growth at 10 µM (MDA-MB-231 [3])	IC50 (HK-2)	IC50 (MDA-MB-231 [4])	IC50 (WRL68)	IC50 (A549 [6])	IC50 (HCT-116)	IC50 (HepG2 [7])	other results
CC1=C(CCC(=O)OCCO/[N+]([O-])=N/N2CCOCC2)C(=O)c2c(O)cccc2C1=O	30.3%	32.5%	35.7%	–	–	–	–	–	–	–
CC1=C(CCCC(=O)OCCCO/[N+]([O-])=N/N2CCOCC2)C(=O)c2c(O)cccc2C1=O	11.3%	8.2%	9.5%	–	–	–	–	–	–	–
CC1=CC(=O)c2c(O)cccc2C1=O [PLUMBAGIN]	60.7%	58.9%	73.8%	23.6 µM	6.5 µM	15.4 µM	8.9 µM	9.8 µM	9.17 µM	fold change (FC) (A549 [5]): 1.34
CC1=C(CCC(=O)O)C(=O)c2c(O)cccc2C1=O	–	–	–	–	–	–	–	–	–	inhibition of growth at 40 µM (HepG2 [8]): 25.3%; inhibition of growth at 40 µM (MDA-MB-231 [9]): 8.7%; inhibition of growth at 40 µM (A549 [10]): 12.3%
CC1=C(CCC(=O)OCO/[N+]([O-])=N/N2CCCC2)C(=O)c2c(O)cccc2C1=O	32.9%	29.8%	31.6%	25.6 µM	15.2 µM	19.5 µM	16.4 µM	17.2 µM	17.8 µM	–
CC1=C(CCC(=O)OCCCCO/[N+]([O-])=N/N2CCOCC2)C(=O)c2c(O)cccc2C1=O	24.4%	28.8%	29.4%	–	–	–	–	–	–	–
CC1=C(CCC(=O)OCO/[N+]([O-])=N/N2CCOCC2)C(=O)c2c(O)cccc2C1=O	40.3%	31.3%	37.2%	24.6 µM	13.5 µM	19.3 µM	12.3 µM	15.6 µM	16.5 µM	–
CC1=C(CCCC(=O)OCO/[N+]([O-])=N/N2CCOCC2)C(=O)c2c(O)cccc2C1=O	91.2%	75.4%	88.3%	23.5 µM	4.12 µM	> 40 µM	3.48 µM	4.21 µM	5.52 µM	Activity (A549 [11]): 4.18%; viability at 4 µM (A549 [12]): 45.4%; Activity (A549 [13]): 1.56%; Activity (A549 [14]): 30.3%; Drug metabolism [15]: Metabolite_Detected; Activity (A549 [16]): 3.74%; viability at 1 µM (A549 [17]): 92.2%; viability at 2 µM (A549 [18]): 79.6%; Activity (A549 [19]): 10.1%; Activity (A549 [20]): 17.3%; Activity (A549 [21]): 2.09%; Activity (A549 [22]): 6.93%; fold change (FC) (A549 [5]): 1.64; Activity (A549 [23]): 6.53%; growth inhibition (GI) (A549 [24]): inactive; Activity (A549 [25]): Dose-dependent effect; Drug metabolism [26]: Metabolite_Notdetected
CC1=C(CCCC(=O)OCO/[N+]([O-])=N/N2CCCC2)C(=O)c2c(O)cccc2C1=O	65.6%	69.7%	70.8%	18.1 µM	6.97 µM	16.6 µM	9.24 µM	9.32 µM	7.12 µM	–
[O-]/[N+](=N\OCCl)N1CCCCC1	10.8%	17.6%	11.4%	–	–	–	–	–	–	–
CC1=C(CCC(=O)OCO/[N+]([O-])=N/N2CCCCC2)C(=O)c2c(O)cccc2C1=O	45%	35.1%	40.1%	27.7 µM	11.7 µM	28.2 µM	10.8 µM	20.2 µM	14.4 µM	–
[O-]/[N+](=N\OCCl)N1CCOCC1	19.1%	16.4%	13.3%	–	–	–	–	–	–	–
CC1=C(CCCC(=O)OCCCCO/[N+]([O-])=N/N2CCOCC2)C(=O)c2c(O)cccc2C1=O	38.2%	32.2%	30.6%	–	–	–	–	–	–	–
CC1=C(CCCC(=O)O)C(=O)c2c(O)cccc2C1=O	–	–	–	–	–	–	–	–	–	inhibition of growth at 20 µM (A549 [27]): 8.5%; inhibition of growth at 20 µM (HepG2 [28]): 28.6%; inhibition of growth at 20 µM (MDA-MB-231 [29]): 9.9%
CC1=C(CCCC(=O)OCCO/[N+]([O-])=N/N2CCOCC2)C(=O)c2c(O)cccc2C1=O	23.7%	25%	26.2%	–	–	–	–	–	–	–
CC1=C(CCCC(=O)OCO/[N+]([O-])=N/N2CCCCC2)C(=O)c2c(O)cccc2C1=O	86.7%	80.3%	83.6%	17.7 µM	4.92 µM	> 40 µM	4.27 µM	5.26 µM	6.68 µM	Drug metabolism [15]: Metabolite_Detected; growth inhibition (GI) (A549 [24]): inactive; Drug metabolism [26]: Metabolite_Notdetected
CC1=C(CCC(=O)OCCCO/[N+]([O-])=N/N2CCOCC2)C(=O)c2c(O)cccc2C1=O	26.9%	28%	28.6%	–	–	–	–	–	–	–
